Reference: ChEMBL document CHEMBL1157581, “Synthesis, metabolism and in vitro cytotoxicity studies on novel lavendamycin antitumor agents” (Bioorg Med Chem, 2010)
pIC50: −log10 of the molar value. Activity calls are given as the source filed them. No cut-off for these calls is given here.

What was measured:
[1] = test system: A549; assay: Suppression of clonogenic survival of human A549 cells at <100 nM; assay type: functional, cell-based
[2] = test system: A549; assay: Inhibition of clonogenic survival of human A549 cells at 100 nM; assay type: functional
[3] = biological target: NAD(P)H dehydrogenase [quinone] 1 (Homo sapiens) (UniProt P15559); assay: Activity of human NQO1 assessed as initial rate of compound reduction per mg of protein at 25 uM in presence of NADH by cytochrome c reduction assay
How it was run: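 Recombinant human NQO1 (0.1–3 µg) with cytochrome c 70 µM as terminal electron acceptor, NADH 1 mM, substrate 25 µM in 25 mM Tris-HCl pH 7.4 containing 0.7 mg/mL BSA and 0.1% Tween-20, room temperature, started with NADH. A550 followed; initial rate from linear 0–30 s segment, ε 21.1 mM⁻¹ cm⁻¹, µmol cytochrome c/min/mg NQO1; at least triplicate.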

[4] = test system: BE; assay: Cytotoxicity against human BE cells expressing human NQO1 after 3 to 5 days by MTT assay; assay type: functional, cell-based
How it was run: (§1)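 BE colon adenocarcinoma cells and NQO1-transfected BE-NQ cells (337 nmol/min/mg protein, DCPIP) in MEM with 10% FBS, 37 °C, 5% CO2. Seeded 10,000 cells/mL, attached 16 h, exposed 2 h, then washed out into fresh medium for 3–5 days. MTT 50 µg, 4 h, formazan in DMSO, A560; IC50 from semi-log plots of percent control.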

[5] = test system: BE; assay: Selectivity index, ratio of IC50 for human BE cells expressing human NQO1 to IC50 for NQO1 deficient human BE cells; assay type: functional
[6] = test system: BE; assay: Cytotoxicity against NQO1 deficient human BE cells after 3 to 5 days by MTT assay; assay type: functional, cell-based; how it was run: as §1
[7] = test system: BE; assay: Selectivity index, ratio of IC50 for NQO1 deficient human BE cells to IC50 for human BE cells expressing human NQO1

NAD(P)H dehydrogenase [quinone] 1 (Homo sapiens), sequence (P15559 whole entry): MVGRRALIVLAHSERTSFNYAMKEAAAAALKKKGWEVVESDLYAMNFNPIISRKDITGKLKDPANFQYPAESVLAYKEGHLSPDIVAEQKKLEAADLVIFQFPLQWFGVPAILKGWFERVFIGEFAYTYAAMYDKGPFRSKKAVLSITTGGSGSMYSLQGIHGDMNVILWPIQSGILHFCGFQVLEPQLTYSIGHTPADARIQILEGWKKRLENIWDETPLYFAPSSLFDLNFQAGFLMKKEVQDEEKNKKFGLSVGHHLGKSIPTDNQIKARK

Row | Activity [3] [µmol/min] | Structure (SMILES) | inhibition [1] | inhibition at 0.1 µM [2] [%] | pIC50 [4] | Ratio IC50 [5] | pIC50 [6] | Ratio IC50 [7]
1 |  | COC(=O)c1[nH]c(-c2ccc3c(n2)C(=O)C(=N)C(Cl)=C3O)c2nc3ccccc3c-2c1C | Active | 70 |  |  |  | 
2 | 3.9 | CCC(C)OC(=O)c1cc2c([nH]c3ccccc32)c(-c2ccc3c(n2)C(=O)C(NC(C)=O)=CC3=O)n1 (stereo not given) |  |  | 4.40 | 0.8 | 4.48 | 
3 | 31 | COC(=O)c1nc(-c2ccc3c(n2)C(=O)C(N)=CC3=O)c2[nH]c3ccc(O)cc3c2c1C |  |  | 5.24 |  | 4.85 | 2.5
4 | 36 | CC(=O)NC1=CC(=O)c2ccc(-c3nc(C(=O)NCC(O)CO)cc4c3[nH]c3ccccc34)nc2C1=O (stereo not given) |  |  | 4.74 |  | < 4.30 | >2.8
5 |  | N=C1C=C(O)c2ccc(-c3nc(C(N)=O)cc4c3[nH]c3ccccc34)nc2C1=O |  | 100 |  |  |  | 
6 | 2.9 | CC(C)CCOC(=O)c1cc2c([nH]c3ccc(O)cc32)c(-c2ccc3c(n2)C(=O)C(N)=CC3=O)n1 |  |  | < 4.30 |  | < 4.30 | 
7 | 20 | COC(=O)c1cc2c([nH]c3ccccc32)c(-c2ccc3c(n2)C(=O)C(NC=O)=CC3=O)n1 |  |  | 5.00 |  | 4.85 | 1.4
8 | 35 | NC1=CC(=O)c2ccc(-c3nc(C(=O)N4CCCC4)cc4c3[nH]c3ccccc34)nc2C1=O |  |  | 4.35 |  | < 4.30 | >1.1
9 | 6.8 | CCCOC(=O)c1cc2c([nH]c3ccccc32)c(-c2ccc3c(n2)C(=O)C(NC(C)=O)=CC3=O)n1 |  |  | 5.62 |  | 5.49 | 1.3
10 | 5.2 | CCCCOC(=O)c1cc2c([nH]c3ccccc32)c(-c2ccc3c(n2)C(=O)C(NC(=O)CCC(=O)O)=CC3=O)n1 |  |  | 5.12 |  | 4.92 | 1.6
11 | 13 | NC(=O)c1cc2c([nH]c3ccccc32)c(-c2ccc3c(n2)C(=O)C(NC(=O)CCl)=CC3=O)n1 |  |  | 5.24 |  | 4.92 | 2.1
12 | 0.04 | COC(=O)c1cc2c([nH]c3ccccc32)c(-c2ccc3c(n2)C(=O)C(NC(=O)C(C)C)=CC3=O)n1 |  |  | < 4.30 |  | < 4.30 | 
13 |  | COC(=O)c1nc(-c2ccc3c(n2)C(=O)C(N)=C(OC)C3=O)c2[nH]c3ccccc3c2c1C | Active |  |  |  |  | 
14 | 6.9 | CCOC(=O)c1cc2c([nH]c3ccccc32)c(-c2ccc3c(n2)C(=O)C(N)=C(Cl)C3=O)n1 |  |  | < 4.30 |  | < 4.30 | 
15 | 103 | NC1=CC(=O)c2ccc(-c3nc(C(=O)N4CCOCC4)cc4c3[nH]c3ccccc34)nc2C1=O |  |  | 5.70 |  | 4.74 | 9
16 |  | COC(=O)c1[nH]c(-c2ccc3c(n2)C(=O)C(NC(C)=O)=CC3=O)c2nc3ccccc3c-2c1C | Active |  |  |  |  | 
17 | 3.6 | CCOC(=O)c1cc2c([nH]c3ccccc32)c(-c2ccc3c(n2)C(=O)C(NC(C)=O)=CC3=O)n1 |  |  | 5.00 |  | 4.89 | 1.3
18 | 2.2 | CC(=O)NC1=CC(=O)c2ccc(-c3nc(C(=O)NCCO)cc4c3[nH]c3ccccc34)nc2C1=O |  |  | < 4.30 |  | < 4.30 | 
19 | 28 | COC(=O)c1cc2c([nH]c3ccccc32)c(-c2ccc3c(n2)C(=O)C(N)=CC3=O)n1 |  |  | 4.66 |  | 4.35 | 2
20 | 5.8 | COC(=O)c1nc(-c2ccc3c(n2)C(=O)C(NC(=O)c2ccco2)=CC3=O)c2[nH]c3ccccc3c2c1C |  |  | < 4.30 |  | < 4.30 | 
21 | 43 | CC(=O)NC1=CC(=O)c2ccc(-c3nc(C(=O)N4CCCC4)cc4c3[nH]c3ccccc34)nc2C1=O |  |  | 5.21 |  | 4.89 | 2.1
22 | 8.7 | CC(=O)NC1=CC(=O)c2ccc(-c3nc(C(=O)N4CCN(Cc5ccccc5)CC4)cc4c3[nH]c3ccccc34)nc2C1=O |  |  | 5.01 |  | 5.19 | 0.7
23 |  | COC(=O)c1cc2c([nH]c3ccccc32)c(-c2ccc3c(n2)C(=O)C(NC(C)=O)=CC3=O)n1 | Active |  |  |  |  | 
24 | 26 | NC1=CC(=O)c2ccc(-c3nc(C(=O)NCCO)cc4c3[nH]c3ccccc34)nc2C1=O |  |  | 5.96 |  | 5.96 | 1
25 | 34 | O=C(CCl)NC1=CC(=O)c2ccc(-c3nc(C(=O)N4CCCC4)cc4c3[nH]c3ccccc34)nc2C1=O |  |  | 5.52 |  | 5.10 | 2.7
26 | 21 | CCOC(=O)c1cc2c([nH]c3ccc(O)cc32)c(-c2ccc3c(n2)C(=O)C(NC(C)=O)=CC3=O)n1 |  |  | 5.32 |  | 5.40 | 0.8
